In brackets after ≈: the same amount, converted by molar mass.

We go through two molecules from paper PMC5869691 (Organic letters, 2018).

One experiment relates to bacterial membranes. Briefly: SYTOX uptake assay. It counts as cell-based. As to conditions: SYTOX fluorescence; positive control 12,3,2,3,12. A digest of the protocol: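 All synthetic test compounds were run in a SYTOX uptake assay for membrane damage in S. aureus cells. Uptake was scored qualitatively as positive or negative.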
The test system of a further experiment is S. aureus. Briefly: minimum inhibitory concentration. The experiment is classed as cell-based, Staphylococcus aureus. In short, it runs like this: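 Each synthetic test compound was tested against S. aureus SH1000, with USA300 and ATCC33591 as additional strains. MIC was read in both iron-rich medium (IRM) and iron-depleted medium (IDM), and values are given in μM. Vancomycin was the positive control run in parallel.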

Take `CCC(=O)[C@H](C)C[C@@H](C)C[C@H](C)CC[C@@H](O)C[C@@H](O)[C@@H](CC(C)C)[C@@H](O)c1cc(O)cc(O)c1` [Baulamycin A, baulamycin A]: the “membrane disruption (SYTOX uptake)” value with bacterial membranes is on record as “tested positive for membrane disruption”.

As to `CC(=O)[C@H](C)C[C@@H](C)C[C@H](C)CC[C@@H](O)C[C@@H](O)[C@@H](CC(C)C)[C@@H](O)c1cc(O)cc(O)c1` [Baulamycin B, baulamycin B], in the experiment with S. aureus, the “MIC against S. aureus” value stood at 500 µM (≈ 233 µg/mL). In addition, the “membrane disruption (SYTOX uptake)” value in the experiment on bacterial membranes is recorded as “exception”.
